A selection: hits, their analogues and other compounds. The true share with any hit is near 2.3%.
MEKK2 WT-MEK5: modulators of MEK5 binding to wildtype MEKK2, primary screen, biochemical, multiplex bead flow cytometry, Alexa488-MEK5 | Mitogen-activated protein kinase kinase kinase 2 (Homo sapiens), Q9Y2U5 | Alexa488-MEK5 binding to MEKK2 WT; actives lie on both sides | binding response (% of control), % at 10 µM | 290,000 compounds, 1.1% hits | AID 1531, 2009; in the data active means binding response below about 67% or above about 130%
Arr AP2 block: inhibitors of beta-arrestin/AP2 binding, primary screen, biochemical, GPCR trafficking, flow cytometry. beta-arrestin 1 C-terminal peptide binding to AP2 beta2-adaptin appendage (human). FITC-arrestin peptide / GST-AP2 beads; AP2 beta2 appendage carries R879A mutation. inhibition, % at 10 µM. 340,000 compounds, 0.31% hits. AID 504490, 2011;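 active means inhibition above a set limit, near 3 SD of compounds lacking own fluorescence, cut at about 54% in these data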
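test system = AP2 appendage R879A on GSH beads | buffer or medium = PBS plus Tween 20 (0.05%) and BSA (0.1%) | incubation = 12 min plus 1 h, RT | detection = bead flow cytometry, FITC channel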
MEKK3 PB1 HTS: modulators of MEKK3-MEK5 PB1 binding, primary screen, biochemical, wildtype MEKK3, multiplex bead flow cytometry, Alexa488-MEK5. Mitogen-activated protein kinase kinase kinase 3 (Homo sapiens), Q99759. 290,000 compounds, 1.4% hits. bead-based flow cytometry, Alexa488-MEK5 binding to MEKK3; actives lie on both sides; 0 = blocked by unlabeled MEK5, 100 = vehicle. binding response (% of control), % at 10 µM. AID 1529, 2009;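 active means binding response more than 3 SD above or below the average of its plate-row segment, actives on both sides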;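 further: Alexa488 bead fluorescence after subtracting the streptavidin-only scavenger bead signal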
Target sequence (Q99759 whole entry, looked up): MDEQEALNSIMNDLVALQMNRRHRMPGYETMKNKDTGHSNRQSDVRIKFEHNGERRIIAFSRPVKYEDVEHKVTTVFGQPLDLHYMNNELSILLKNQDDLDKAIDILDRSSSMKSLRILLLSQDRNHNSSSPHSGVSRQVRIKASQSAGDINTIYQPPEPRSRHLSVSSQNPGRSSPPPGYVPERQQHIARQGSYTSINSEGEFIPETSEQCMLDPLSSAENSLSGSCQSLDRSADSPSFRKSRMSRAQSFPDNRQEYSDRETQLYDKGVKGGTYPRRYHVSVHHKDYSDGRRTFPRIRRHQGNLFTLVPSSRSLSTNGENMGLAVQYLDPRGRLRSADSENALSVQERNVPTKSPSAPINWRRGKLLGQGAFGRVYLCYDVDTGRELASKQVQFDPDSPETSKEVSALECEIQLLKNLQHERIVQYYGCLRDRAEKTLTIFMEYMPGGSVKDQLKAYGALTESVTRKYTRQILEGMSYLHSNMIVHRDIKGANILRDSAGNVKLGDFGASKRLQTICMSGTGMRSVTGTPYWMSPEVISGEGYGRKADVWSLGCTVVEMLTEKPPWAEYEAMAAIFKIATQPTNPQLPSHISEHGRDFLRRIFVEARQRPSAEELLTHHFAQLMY
MEKK2 mut-MEK5: MEK5 binding signal on mutant MEKK2 PB1, primary screen, biochemical, multiplex bead flow cytometry, Alexa488-MEK5; Alexa488-MEK5 binding to MEKK2 mutant; 290,000 compounds, 0.35% hits; AID 1530, 2009; percent response, % at 10 µM; in the data active means percent response above about 24%, passing the limit was not always enough
MEKK2wt confirm: modulators of MEK5 binding to wildtype MEKK2, confirmation, biochemical, single concentration, multiplex bead flow cytometry. AID 1892, 2009. Alexa488-MEK5 binding to MEKK2 WT; actives lie on both sides. binding response (% of control), % at 10 µM. shares compounds with MEKK3 PB1 HTS. 5,900 compounds, 2.4% hits; in the data active means binding response below about 16% or above about 210%; inactive means in between
MEKK2mut confirm: mutant MEKK2 PB1-MEK5 binding signal retest – biochemical, single concentration, multiplex bead flow cytometry, confirmation. percent response, % at 10 µM. 5,900 compounds, 2% hits. AID 1893, 2009. Alexa488-MEK5 binding to MEKK2 mutant. shares compounds with MEKK3 PB1 HTS; in the data active means percent response mostly above about 71%, no sharp cut-off; inactive means mostly below about 38%;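 further: higher means compound restores mutant binding toward wildtype level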
MEKK3-MEK5 inh: MEKK3 wild-type PB1 binding to MEK5, inhibitors, confirmation, biochemical, bead multiplex flow cytometry, single concentration, wildtype; shares compounds with MEKK3 PB1 HTS; Alexa488-MEK5 binding to MEKK3; hits give low values; binding response (% of control), % at 10 µM; 5,900 compounds, 1.8% hits;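 active means binding response below 72% of control, or above a set upper limit, though filed actives all read lower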
Each line names hits and unclear results; the compound was inactive in the other large screens (follow-up assays come after a bar, where shown); [ ] = another dose, or the depositor's remark.

CCN(C(=O)CSc1ncccc1C(=O)Oc1cccc([N+](=O)[O-])c1)c1cccc(C)c1	MEKK3 PB1 HTS 138.0 | MEKK2wt confirm inactive | MEKK2mut confirm inactive | MEKK3-MEK5 inh inactive
OCC1(CO)CCCC(CO)(CO)C1O	none (no result: MEKK2 WT-MEK5, MEKK3 PB1 HTS, MEKK2 mut-MEK5)
CCOc1ccc(CN2CCN(Cc3cccc4nonc34)CC2CCO)cc1 (configuration not stated)	none
CCn1c(COc2ccc(=O)n(-c3ccccc3)n2)n[nH]c1=S	MEKK3 PB1 HTS 129 | MEKK2wt confirm inactive | MEKK2mut confirm inactive | MEKK3-MEK5 inh inactive
CC(C)(C)C(=O)Nc1ccc2oc(-c3cc(F)c(F)cc3Cl)nc2c1	MEKK2 WT-MEK5 1.0[inhibitor], MEKK3 PB1 HTS 1.0[inhibitor] | MEKK2wt confirm inactive | MEKK2mut confirm inactive | MEKK3-MEK5 inh inactive
Cc1cc(C)cc(N(C(=O)c2cc3ccccc3oc2=O)C2C=CS(=O)(=O)C2)c1 (configuration not stated)	MEKK3 PB1 HTS 141 | MEKK2wt confirm inactive | MEKK2mut confirm inactive | MEKK3-MEK5 inh inactive
CCOC(=O)C1=C(NC(=S)NC(=O)c2ccccc2)c2ccccc2CC1(C)CC (configuration not stated)	MEKK2 WT-MEK5 30.0[inhibitor] | MEKK2wt confirm inactive | MEKK2mut confirm inactive | MEKK3-MEK5 inh inactive
CCCCN1C(=O)N(CCc2ccc(F)cc2)S(=O)(=O)c2cc(C(F)(F)F)ccc21	none (no result: MEKK2 WT-MEK5, MEKK3 PB1 HTS, MEKK2 mut-MEK5)
COc1cccc(/C=N/NC(=O)CCCc2ccc(OC)c(C)c2)c1	MEKK3 PB1 HTS 156 | MEKK2wt confirm inactive | MEKK2mut confirm inactive | MEKK3-MEK5 inh inactive
N#CC(C#N)=Cc1cc2ccccc2nc1N1CCOCC1	MEKK3 PB1 HTS 135 | MEKK2wt confirm inactive | MEKK2mut confirm inactive | MEKK3-MEK5 inh inactive
COc1ccc(N2CCN(CCCNC(=O)c3cc4sccc4n3C)CC2)cc1	MEKK2 WT-MEK5 148.0 | MEKK2wt confirm inactive | MEKK2mut confirm inactive | MEKK3-MEK5 inh inactive
CSc1nc(-c2ccccc2)nn1C(=O)c1ccccc1	none (no result: MEKK2 WT-MEK5, MEKK3 PB1 HTS, MEKK2 mut-MEK5)
CC1CCCN(CCCOc2ccccc2-c2ccccc2)C1 (configuration not stated)	none
Cc1nnc(NN)n(N)c1=O	none
CC12CCC(=O)CC1CCC1C2CCC2(C)C1CCC2(O)C(=O)CO (configuration not stated)	none (no result: MEKK2 WT-MEK5, MEKK3 PB1 HTS, MEKK2 mut-MEK5)
COCCNC(=S)NN=C1CCCCCC1	MEKK2 WT-MEK5 7.0[inhibitor], MEKK3 PB1 HTS 4.0[inhibitor] | MEKK2wt confirm inactive | MEKK2mut confirm inactive | MEKK3-MEK5 inh inactive
O=C(/C(=C(\[O-])c1ccccc1)[n+]1ccc2ccccc2c1)c1ccccc1	MEKK3 PB1 HTS 128.0 | MEKK2wt confirm inactive | MEKK2mut confirm inactive | MEKK3-MEK5 inh inactive
O=C(CCN1C(=O)c2cccc([N+](=O)[O-])c2C1=O)Nc1nccs1	none
CCN(CC)Cc1c(O)ccc2c(=O)c(-c3ccccc3Cl)coc12	MEKK2 mut-MEK5 25 | MEKK2wt confirm inactive | MEKK2mut confirm inactive | MEKK3-MEK5 inh inactive
CCOc1ccc(C(=O)Nc2ccc(N3CCN(C)CC3)cc2)cc1Br	MEKK2 mut-MEK5 24 | MEKK2wt confirm inactive | MEKK2mut confirm inactive | MEKK3-MEK5 inh inactive
CCc1cccc(NC(=O)C2CCCN2S(=O)(=O)c2ccccc2C(F)(F)F)c1 (configuration not stated)	none (no result: MEKK2 WT-MEK5, MEKK3 PB1 HTS, MEKK2 mut-MEK5)
CCOP(=O)(c1ccccc1)C(O)c1ccccc1 (configuration not stated)	none
Cc1ccc(CN2C(=O)CCC2C(=O)N2CCN(c3ccccc3)CC2)cc1 (configuration not stated)	MEKK2 WT-MEK5 6.0[inhibitor], MEKK3 PB1 HTS 4.0[inhibitor] | MEKK2wt confirm inactive | MEKK2mut confirm inactive | MEKK3-MEK5 inh inactive
O=C(CN1CCN(c2cccc(C(F)(F)F)c2)CC1)N(C1CCCC1)C1CCS(=O)(=O)C1 (configuration not stated)	none (no result: MEKK2 WT-MEK5, MEKK3 PB1 HTS, MEKK2 mut-MEK5)
CC1CCCCN1C(=O)CNCc1ccc(F)cc1 (configuration not stated)	none
O=C(NNC(=O)C1CC2CCC1C2)c1sc2ccccc2c1Cl (configuration not stated)	MEKK3 PB1 HTS 149 | MEKK2wt confirm inactive | MEKK2mut confirm inactive | MEKK3-MEK5 inh inactive
O=C(C1CCCO1)N1CCN(c2ccccn2)CC1 (configuration not stated)	MEKK3 PB1 HTS 73.0[inhibitor] | MEKK2wt confirm inactive | MEKK2mut confirm inactive | MEKK3-MEK5 inh inactive
O=S(=O)(c1ccccc1)n1ccc(-c2cnc(-c3ccccc3)s2)n1	MEKK3 PB1 HTS 129 | MEKK2wt confirm inactive | MEKK2mut confirm inactive | MEKK3-MEK5 inh inactive
Cc1cc(C)nc(N/N=C/C2=C(N3CCOCC3)C(=C\c3ccc(Cl)cc3)/CC2)n1	none
Cc1ccc(CNc2nc(N)c([N+](=O)[O-])c(NCc3ccccc3)n2)cc1	none
CCOc1cccc(C(=O)NC(=S)Nc2cccc(C)c2)c1	MEKK3 PB1 HTS 130 | MEKK2wt confirm inactive | MEKK2mut confirm inactive | MEKK3-MEK5 inh inactive
COCCn1c(=S)[nH]c2cc(C(=O)NCC3CCCO3)ccc2c1=O (configuration not stated)	none
COc1ccc(OC)c(Nc2nc(NCc3ccco3)nc(N)c2[N+](=O)[O-])c1	none
C/C=C1\COC(C(=O)NCCN2CCCC2)(C(F)(F)F)C=C1C=C1CCCCC1 (configuration not stated)	MEKK2 WT-MEK5 141.0 | MEKK2wt confirm inactive | MEKK2mut confirm inactive | MEKK3-MEK5 inh inactive
CC(C)CSc1nnc2[nH]c(=O)cc(N)n12	MEKK3 PB1 HTS 60[inhibitor] | MEKK2wt confirm inactive | MEKK2mut confirm inactive | MEKK3-MEK5 inh inactive
O=C(CNC(=O)c1ccccc1)OCc1cc(=O)n2cc(Br)ccc2n1	none
CCN(CC)c1ccc(/C=C(\C#N)C(=O)c2ccc(Br)cc2)cc1	MEKK2 WT-MEK5 148.0, MEKK2 mut-MEK5 153.0 | MEKK2wt confirm inactive | MEKK2mut confirm inactive | MEKK3-MEK5 inh inactive
COC(=O)CCCCCCCCC(O)C[N+]1(C)CCOCC1 (configuration not stated)	MEKK2 WT-MEK5 27.0[inhibitor], MEKK3 PB1 HTS 22.0[inhibitor] | MEKK2wt confirm inactive | MEKK2mut confirm inactive | MEKK3-MEK5 inh inactive
Cc1cc(C)n(-c2n[nH]c(C)c2[N+](=O)[O-])n1	none
Cc1cccc(N=C2Sc3nc4c(C)c(C)ccc4cc3CN2CCN2CCOCC2)c1	MEKK2 WT-MEK5 144, MEKK2 mut-MEK5 24 | MEKK2wt confirm inactive | MEKK2mut confirm inactive | MEKK3-MEK5 inh inactive
COc1ccc(C(=O)CCNc2cccc(Cl)c2)cc1	none
